The compounds below were run on Hepatitis C virus (assay: Antiviral activity against Hepatitis C virus subtype 1b expressing NS3 T54A mutant infected in HuH7 cells after 48 hrs by luciferase reporter assay). Conditions: genotype 1b, Huh-7, 48 h.
Assay type: functional, organism-based, Hepacivirus hominis
Outline: (§1)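 Genotype 1b con1 subgenomic bicistronic replicon (clone ET) with luciferase reporter and adaptive mutations E1202G, T1280I, K1846T, carrying site-directed NS3 single or double mutations. 10 μg wild-type or mutant replicon RNA electroporated into Huh7-lunet cells, seeded 4,000 cells/well over a nine-point inhibitor dilution series, 48 h at 37°C, 5% CO2, then luminescence read. EC50 taken as median of individual experiments; fold change relative to parental replicon EC50.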

Compound | EC50 [nM]
COc1ccc2c(O[C@@H]3C[C@H]4C(=O)N[C@]5(C(=O)O)C[C@H]5/C=C\CCCCC[C@H](NC(=O)OC5CCCC5)C(=O)N4C3)cc(-c3csc(NC(C)C)n3)nc2c1 [CILUPREVIR] | 0.7

These compounds were tested on Hepatitis C virus (assay: Ratio of EC50 for Hepatitis C virus subtype 1b expressing NS3 Q80R and D168A mutant to EC50 for Hepatitis C virus subtype 1b expressing WT NS3 infected in HuH7 cells after 48 hrs by luciferase reporter assay). Conditions: not given.
Assay type: functional, Hepacivirus hominis, genotype 1b, Huh-7
Outline: (§2)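 Transient replicon assay: site-directed single or multiple NS3 mutations engineered into genotype 1b (con1, clone ET) subgenomic bicistronic replicon with luciferase reporter and adaptive mutations E1202G, T1280I, K1846T. Huh7-lunet cells electroporated with 10 μg wild-type or mutant replicon RNA, seeded 4,000 cells/well with nine-point inhibitor dilution; 48 h, 37°C, 5% CO2; luminescence read-out. EC50 as median of individual experiments; fold change versus parental replicon EC50.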

Compound | Ratio EC50
COc1ccc2c(O[C@@H]3C[C@H]4C(=O)N[C@]5(C(=O)O)C[C@H]5/C=C\CCCCC[C@H](NC(=O)OC5CCCC5)C(=O)N4C3)cc(-c3csc(NC(C)C)n3)nc2c1 [CILUPREVIR] | 1827

These compounds were tested on Hepatitis C virus (assay: Antiviral activity against Hepatitis C virus subtype 1b expressing NS3 Q80R and R155K mutant infected in HuH7 cells after 48 hrs by luciferase reporter assay). Conditions: genotype 1b, Huh-7, 48 h.
Assay type: functional, organism-based, Hepacivirus hominis
Outline: as §1

Compound | EC50 [nM]
COc1ccc2c(O[C@@H]3C[C@H]4C(=O)N[C@]5(C(=O)O)C[C@H]5/C=C\CCCCC[C@H](NC(=O)OC5CCCC5)C(=O)N4C3)cc(-c3csc(NC(C)C)n3)nc2c1 [CILUPREVIR] | 707

The compounds below were run on Hepatitis C virus (assay: Ratio of EC50 for Hepatitis C virus subtype 1b expressing NS3 Q80R and R155K mutant to EC50 for Hepatitis C virus subtype 1b expressing WT NS3 infected in HuH7 cells after 48 hrs by luciferase reporter assay). Conditions: not given.
Assay type: functional, Hepacivirus hominis, genotype 1b, Huh-7
Outline: as §2

Compound | Ratio EC50
COc1ccc2c(O[C@@H]3C[C@H]4C(=O)N[C@]5(C(=O)O)C[C@H]5/C=C\CCCCC[C@H](NC(=O)OC5CCCC5)C(=O)N4C3)cc(-c3csc(NC(C)C)n3)nc2c1 [CILUPREVIR] | 772

Each compound was assayed on Hepatitis C virus (assay: Antiviral activity against Hepatitis C virus subtype 1b expressing NS3 D168N mutant infected in HuH7 cells after 48 hrs by luciferase reporter assay). Conditions: genotype 1b, Huh-7, 48 h.
Assay type: functional, organism-based, Hepacivirus hominis
Outline: as §1

Compound | EC50 [nM]
COc1ccc2c(O[C@@H]3C[C@H]4C(=O)N[C@]5(C(=O)O)C[C@H]5/C=C\CCCCC[C@H](NC(=O)OC5CCCC5)C(=O)N4C3)cc(-c3csc(NC(C)C)n3)nc2c1 [CILUPREVIR] | 18

These compounds were tested on Hepatitis C virus (assay: Antiviral activity against Hepatitis C virus subtype 1b expressing NS3 V36L mutant infected in HuH7 cells after 48 hrs by luciferase reporter assay). Conditions: genotype 1b, Huh-7, 48 h.
Assay type: functional, organism-based, Hepacivirus hominis
Outline: as §1

Compound | EC50 [nM]
COc1ccc2c(O[C@@H]3C[C@H]4C(=O)N[C@]5(C(=O)O)C[C@H]5/C=C\CCCCC[C@H](NC(=O)OC5CCCC5)C(=O)N4C3)cc(-c3csc(NC(C)C)n3)nc2c1 [CILUPREVIR] | 1.4

The compounds below were run on Hepatitis C virus (assay: Ratio of EC50 for Hepatitis C virus subtype 1b expressing NS3 D168A mutant to EC50 for Hepatitis C virus subtype 1b expressing WT NS3 infected in HuH7 cells after 48 hrs by luciferase reporter assay). Conditions: not given.
Assay type: functional, Hepacivirus hominis, genotype 1b, Huh-7
Outline: as §1

Compound | Ratio EC50
COc1ccc2c(O[C@@H]3C[C@H]4C(=O)N[C@]5(C(=O)O)C[C@H]5/C=C\CCCCC[C@H](NC(=O)OC5CCCC5)C(=O)N4C3)cc(-c3csc(NC(C)C)n3)nc2c1 [CILUPREVIR] | 339

These compounds were tested on Hepatitis C virus (assay: Ratio of EC50 for Hepatitis C virus subtype 1b expressing NS3 R155K mutant to EC50 for Hepatitis C virus subtype 1b expressing WT NS3 infected in HuH7 cells after 48 hrs by luciferase reporter assay). Conditions: not given.
Assay type: functional, Hepacivirus hominis, genotype 1b, Huh-7
Outline: as §2

Compound | Ratio EC50
COc1ccc2c(O[C@@H]3C[C@H]4C(=O)N[C@]5(C(=O)O)C[C@H]5/C=C\CCCCC[C@H](NC(=O)OC5CCCC5)C(=O)N4C3)cc(-c3csc(NC(C)C)n3)nc2c1 [CILUPREVIR] | 496

Each compound was assayed on Hepatitis C virus (assay: Ratio of EC50 for Hepatitis C virus subtype 1b expressing NS3 D168H mutant to EC50 for Hepatitis C virus subtype 1b expressing WT NS3 infected in HuH7 cells after 48 hrs by luciferase reporter assay). Conditions: not given.
Assay type: functional, Hepacivirus hominis, genotype 1b, Huh-7
Outline: as §2

Compound | Ratio EC50
COc1ccc2c(O[C@@H]3C[C@H]4C(=O)N[C@]5(C(=O)O)C[C@H]5/C=C\CCCCC[C@H](NC(=O)OC5CCCC5)C(=O)N4C3)cc(-c3csc(NC(C)C)n3)nc2c1 [CILUPREVIR] | 263

These compounds were tested on Hepatitis C virus (assay: Ratio of EC50 for Hepatitis C virus subtype 1b expressing NS3 R109K mutant to EC50 for Hepatitis C virus subtype 1b expressing WT NS3 infected in HuH7 cells after 48 hrs by luciferase reporter assay). Conditions: not given.
Assay type: functional, Hepacivirus hominis, genotype 1b, Huh-7
Outline: as §2

Compound | Ratio EC50
COc1ccc2c(O[C@@H]3C[C@H]4C(=O)N[C@]5(C(=O)O)C[C@H]5/C=C\CCCCC[C@H](NC(=O)OC5CCCC5)C(=O)N4C3)cc(-c3csc(NC(C)C)n3)nc2c1 [CILUPREVIR] | 0.7

What follows are compounds tested on Hepatitis C virus (assay: Ratio of EC50 for Hepatitis C virus subtype 1b expressing NS3 V36L mutant to EC50 for Hepatitis C virus subtype 1b expressing WT NS3 infected in HuH7 cells after 48 hrs by luciferase reporter assay). Conditions: not given.
Assay type: functional, Hepacivirus hominis, genotype 1b, Huh-7
Outline: as §2

Compound | Ratio EC50
COc1ccc2c(O[C@@H]3C[C@H]4C(=O)N[C@]5(C(=O)O)C[C@H]5/C=C\CCCCC[C@H](NC(=O)OC5CCCC5)C(=O)N4C3)cc(-c3csc(NC(C)C)n3)nc2c1 [CILUPREVIR] | 1

The compounds below were run on Hepatitis C virus (assay: Antiviral activity against Hepatitis C virus subtype 1b expressing NS3 S138T mutant infected in HuH7 cells after 48 hrs by luciferase reporter assay). Conditions: genotype 1b, Huh-7, 48 h.
Assay type: functional, organism-based, Hepacivirus hominis
Outline: as §1

Compound | EC50 [nM]
COc1ccc2c(O[C@@H]3C[C@H]4C(=O)N[C@]5(C(=O)O)C[C@H]5/C=C\CCCCC[C@H](NC(=O)OC5CCCC5)C(=O)N4C3)cc(-c3csc(NC(C)C)n3)nc2c1 [CILUPREVIR] | 0.5

These compounds were tested on Hepatitis C virus (assay: Antiviral activity against Hepatitis C virus subtype 1b expressing NS3 Q80H and D168E mutant infected in HuH7 cells after 48 hrs by luciferase reporter assay). Conditions: genotype 1b, Huh-7, 48 h.
Assay type: functional, organism-based, Hepacivirus hominis
Outline: as §1

Compound | EC50 [nM]
COc1ccc2c(O[C@@H]3C[C@H]4C(=O)N[C@]5(C(=O)O)C[C@H]5/C=C\CCCCC[C@H](NC(=O)OC5CCCC5)C(=O)N4C3)cc(-c3csc(NC(C)C)n3)nc2c1 [CILUPREVIR] | 52

The compounds below were run on Hepatitis C virus (assay: Antiviral activity against Hepatitis C virus subtype 1b expressing NS3 F43S mutant infected in HuH7 cells after 48 hrs by luciferase reporter assay). Conditions: genotype 1b, Huh-7, 48 h.
Assay type: functional, organism-based, Hepacivirus hominis
Outline: as §1

Compound | EC50 [nM]
COc1ccc2c(O[C@@H]3C[C@H]4C(=O)N[C@]5(C(=O)O)C[C@H]5/C=C\CCCCC[C@H](NC(=O)OC5CCCC5)C(=O)N4C3)cc(-c3csc(NC(C)C)n3)nc2c1 [CILUPREVIR] | 1

Each compound was assayed on Hepatitis C virus (assay: Antiviral activity against Hepatitis C virus subtype 1b expressing NS3 Q80H mutant infected in HuH7 cells after 48 hrs by luciferase reporter assay). Conditions: genotype 1b, Huh-7, 48 h.
Assay type: functional, organism-based, Hepacivirus hominis
Outline: as §1

Compound | EC50 [nM]
COc1ccc2c(O[C@@H]3C[C@H]4C(=O)N[C@]5(C(=O)O)C[C@H]5/C=C\CCCCC[C@H](NC(=O)OC5CCCC5)C(=O)N4C3)cc(-c3csc(NC(C)C)n3)nc2c1 [CILUPREVIR] | 1.2
